The source of these data is PubChem BioAssay AID504383 (The Scripps Research Institute Molecular Screening Center, 2011).

The campaign covered roughly 2,500 compounds. About 1,200 (48%) were called active.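 Rule for the calls: active = mean activation above the low control average plus 3 SD, as set in the primary screen (cut at about 12% in these data); inactive = the rest.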 The set was probably picked from earlier hits. The list shows a part of the results.

For this experiment, the target named is Troponin I, cardiac muscle (Homo sapiens) + Troponin T, cardiac muscle (Homo sapiens) + Troponin C, slow skeletal and cardiac muscles (Homo sapiens) (UniProt P19429+P45379+P63316). Put plainly: cardiac RTF calcium sensitivity activators, confirmation, biochemical, IANBD-TnC fluorescence, triplicate (AID 504383).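 Note: 0% = DMSO at 0.472 mM calcium and 100% = DMSO at 2.9 mM calcium.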 The note with it: IANBD-labeled cardiac RTF, Ca2+ sensitivity fluorescence; at 7.2 µM; hits give high values; scaled from EC20 to saturating calcium; tested at EC20 calcium, 0.472 mM. The method in brief:
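Test system: labelled regulated thin filament protein complex. Dosing: single nominal compound dose of 7.2 µM. Benchmarks: EC20 and EC100 calcium wells. Read-out basis: fluorescence gain scaled between EC20 and EC100 calcium controls. Probe or stimulus: submaximal calcium at 0.472 mM (EC20). Technique: fluorescence. Times: 15 min compound exposure, 25 °C.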
For `Brc1ccc(C2=CC(c3ccco3)n3ncnc3N2)cc1` (centres undefined), the activation is 7.55% (inactive).

For the compound `CC(=O)Nc1cccc(NC(=O)CSc2nnc(Cc3cccn3C)n2CCc2ccccc2)c1`, the activation is 2.51% (inactive).

With `COc1cc(C(=O)Oc2ccccc2/C=N/NC(=O)c2ccc(Cl)cc2)cc(OC)c1OC`, the activation was 61.8% (active).

`Fc1ccc(CN2CCCN(C(=S)Nc3ccc(F)cc3)CC2)cc1`: the activation is 54% (active).

On to `Cc1ccnc(NC(=O)c2ccc(Br)s2)c1`, for which the activation was 5.46% (inactive).

Regarding `CCCn1c(=O)c(C(=O)NNC(=O)c2ccccc2[N+](=O)[O-])c(O)c2ccccc21`, the activation is 18.9% (active).

As to `COc1ccccc1Nc1ncc(C(=O)N2CCC(C(N)=O)CC2)c2ccccc12`, the activation is 10.5% (inactive).

With `O=c1[nH]c2ccccc2nc1/C=C/c1ccccc1`, the activation was 351% (active).

For the compound `N#CC(C#N)=C1C=C2C=C(N3CCOCC3)CCC2CC1` (centres undefined), the activation was -1.16% (inactive).

As for `O=C(CSc1nnc(COc2ccccc2)o1)N1CCN(c2ccccc2)CC1`, the activation was 55.2% (active).

For the compound `Clc1cccc(C[n+]2cc(-c3ccccc3)n3c2CCC3)c1`, the activation is 4.21% (inactive).

For `CC(C)(C)c1ccc(-c2n[nH]c(=S)n2CC2CCCO2)cc1` (centres undefined), the activation was 101% (active).

As for `OC(CNCC1CCCO1)Cn1c2ccc(Br)cc2c2cc(Br)ccc21` (centres undefined), the activation is 34.1% (active).

For `CCOc1cc(C#N)ccc1OCC(=O)N1CCc2ccccc2C1`, the activation is 12.3% (active).

On to `CN(N=Nc1ccc([N+](=O)[O-])cc1)c1ccccc1`, for which the activation was 36.2% (active).

In the case of `COCCn1c(C)cc(C(=O)COC(=O)c2ccc(Cl)c(S(N)(=O)=O)c2)c1C`, the activation was 13% (active).

On to `CCOc1ccc2noc3c2c1C(=O)c1ccccc1-3`, for which the activation was 3.61% (inactive).

As to `Cc1ccc(C(C(=O)NC(C)(C)C)N(C(=O)c2csnn2)C2CC2)cc1` (centres undefined), the activation was 100% (active).

In the case of `CC(C)c1ccc(NS(=O)(=O)c2cccc3cccnc23)cc1`, the activation was 446% (active).

With `CN(C)c1ccc(C=C2SC(=S)NC2=O)cc1`, the activation was 11.7% (active).

For `CN(C)c1ccc(/C=C(/C(=O)c2ccc(Cl)cc2Cl)n2cncn2)cc1`, the activation was 4.11% (inactive).

`COC1=CC2(O)CCCC2=CC1=O` (centres undefined): the activation was 6.42% (inactive).

Take `Cn1c(=O)cc(SCC(=O)NCC2COc3ccccc3O2)c2ccccc21` (centres undefined): the activation was 7.4% (inactive).

Take `O=C(NCCCN1CCCC1=O)c1cccc(S(=O)(=O)Nc2ccc(Br)cc2)c1`: the activation is 10% (inactive).

As for `O=C(/C=C/c1cccc(F)c1)Nc1cc(S(=O)(=O)N2CCOCC2)ccc1N1CCCC1`, the activation is 9.19% (inactive).

Turning to `CCC(CC)NC(=O)Nc1ccccc1C`, the activation was 7.62% (inactive).

For the compound `CCN(CC)Cc1c(O)ccc2c1O/C(=C\C=C\c1ccccc1)C2=O`, the activation was 13.5% (active).

In the case of `CCOc1ccc(CCNC(=O)c2ccc(CNS(=O)(=O)c3ccccc3)cc2)cc1OCC`, the activation is 4.87% (inactive).

Consider `O=C1/C(=C/c2c[nH]c3ccccc23)CCC/C1=C\c1c[nH]c2ccccc12`, for which the activation was 7.19% (inactive).

For `CCN1CC=C2C(C#N)=C(N)C(C#N)(C#N)C(CCc3ccccc3)C2C1` (centres undefined), the activation was 11.4% (inactive).

Consider `CCOC(=O)C(C(=O)Nc1cccc(C)n1)C1CCCCC1` (centres undefined), for which the activation is 7.01% (inactive).

In the case of `COc1ccc2c(Cl)c(C(=O)N/N=C3\CCCC(=O)C3)sc2c1`, the activation was 47.6% (active).

Regarding `N#C/C(=C\c1ccc(-c2ccc(F)cc2)o1)C(=O)Nc1nc(-c2cccs2)cs1`, the activation was 81.8% (active).

On to `Cc1oc(-c2cc3c(cc2Cl)OCO3)nc1CN1CCCC(C(=O)N2CCOCC2)C1` (centres undefined), for which the activation was 447% (active).

Consider `Cn1ncc2c(O/N=C(\N)c3ccc(C(F)(F)F)cc3)ncnc21`, for which the activation is 93.4% (active).

For the compound `COC(=O)c1cc2c(=O)c3ccccc3oc2nc1/C=C/N(C)C`, the activation is 5.31% (inactive).

Take `O=S(=O)(c1ccc(F)cc1)N1CN(Cc2ccco2)c2nc3ccccc3nc21`: the activation was 19% (active).

For `Cn1cccc1/C=C1\CCC/C(=C\c2cccn2C)C1=O`, the activation was 15.9% (active).

Turning to `O=C1c2cccc3c(N4CCCCC4)ccc(c23)C(=O)N1c1ccccc1O`, the activation was -0.04% (inactive).

As for `Cc1c(N=C2N=C(NC(=O)Nc3ccc(Cl)cc3)c3ccccc32)c(=O)n(-c2ccccc2)n1C`, the activation is 58.8% (active).

As for `COC(=O)c1c(NC(=O)CN2CCN(c3cccc(Cl)c3)CC2)sc(C)c1C`, the activation is 13.4% (active).

As for `CN(C)c1ccc(/C=C/C(=O)c2cccc(Br)c2)cc1`, the activation is 9.43% (inactive).

As for `C=CCNc1sc(C(=O)c2ccc(Br)s2)c(N)c1C#N`, the activation is 98% (active).

With `CC1(C)C2CCC(C2)C1(C)N=C1OC(CCl)CS1` (centres undefined), the activation is 3.58% (inactive).

`Cc1nc2ccccc2n2c(O)c(CC(=O)O)cc12`: the activation was 15.2% (active).

As for `Cc1cccc(/C=N/NC(=O)C(C)Nc2cccc3ccccc23)n1` (centres undefined), the activation is 46.1% (active).

Turning to `O=C(NCc1ccc(F)cc1)c1cccc2c1C(=O)c1ccc(N3CCC(Cc4ccccc4)CC3)cc1S2(=O)=O`, the activation was 4.35% (inactive).

As to `COc1ccc(NC(=O)CSc2ccc3c4c(cccc24)C(=O)c2ccccc2-3)cc1`, the activation is 19.2% (active).

In the case of `Cc1cc(/C=C2/NC(=O)N(Cc3ccccc3F)C2=O)c(C)n1C`, the activation was 25.1% (active).

`COC(=O)c1ccc(NC(=O)c2cccc(OC)c2)cc1`: the activation is 14.2% (active).

For the compound `O=C(COC(=O)C1CC2C=CC1C2)Nc1cccc(S(=O)(=O)N2CCCCCC2)c1` (centres undefined), the activation is 5.75% (inactive).

In the case of `COc1cc([N+](=O)[O-])ccc1N/C=C/C(=O)c1cccs1`, the activation is 5.01% (inactive).

With `CCOCCCn1c(=NC(=O)c2cccs2)c(C#N)cc2c(=O)n3cccc(C)c3nc21`, the activation was 19% (active).

Regarding `COc1ccc(C2c3ccc(O)cc3Oc3ncn(CCCO)c(=N)c32)cc1OC` (centres undefined), the activation was 6.69% (inactive).

Regarding `N#C/C(=C\c1ccc(N2CCCCC2)o1)C(N)=O`, the activation was 11.6% (active).

As to `CCOC(=O)C(=O)Nc1nnc(COc2ccccc2)s1`, the activation is 9.76% (inactive).

As to `CCCN1C(=O)S/C(=C/c2ccc(N3CCOCC3)o2)C1=O`, the activation was 94.3% (active).

On to `C=CCOc1ccc(/C=C2\SC(=Nc3cccnc3)NC2=O)cc1`, for which the activation is 6.73% (inactive).

For the compound `CCOc1cc2c(cc1/C=C/c1noc(C)c1[N+](=O)[O-])OC(C)C2` (centres undefined), the activation is 330% (active).

Regarding `CN1CCC/C1=C1/C(=O)N(c2ccccc2)N=C1NC(=O)Nc1cccc(Cl)c1`, the activation was -1.33% (inactive).

For the compound `Cn1cc(/C=C2\SC(=S)N(NC(=O)c3ccccc3Cl)C2=O)c2ccccc21`, the activation was 23.3% (active).

Take `CCC(Oc1cc(Cl)ccc1Cl)C(=O)NNC(=O)CCC(=O)O` (centres undefined): the activation is 12.2% (active).

As for `CCN1CCc2c(sc(NC(=O)Nc3ccc(Cl)c(Cl)c3)c2C(N)=O)C1`, the activation was -0.7% (inactive).

Regarding `COc1cc(/C=C2\SC(=Nc3ccccc3)NC2=O)cc(Cl)c1O`, the activation was 3.89% (inactive).

On to `C=CCN1C(=O)[C@@H]2Cc3c([nH]c4ccccc34)C(c3ccc(O)cc3)N2C1=S` (some centres undefined), for which the activation was 4.94% (inactive).

For `Cn1nc(-c2ccccc2)c(C(=O)Nc2ccc(C(F)(F)F)cc2)c1Cl`, the activation is 26.2% (active).

Consider `CN(C)C=NC(=O)c1cc(C(=O)c2ccccc2Cl)c[nH]1`, for which the activation is 11% (inactive).

For `COc1cc(OC)c(OC)cc1/C=C/C(=O)c1ccc(NS(=O)(=O)c2ccc(C)cc2)cc1`, the activation is 8.63% (inactive).

As to `N#Cc1c(-c2ccccc2F)cc(C2CC2)nc1SCC(=O)c1cccs1`, the activation is 14.3% (active).

For `Cc1cc(C)c(OCCOCCN2CCNCC2)c(C)c1`, the activation is 7.52% (inactive).

For the compound `Cc1cc(C)n2nc(C(=O)N3CCCC(Nc4ccc(C(C)C)cc4)C3)cc2n1` (centres undefined), the activation was 11.9% (active).

On to `Cc1ccccc1N(CC(N)=O)S(C)(=O)=O`, for which the activation was 4.33% (inactive).

Turning to `N#CC1=C(N)OC2=C(CC/C2=C\c2ccccc2Cl)C1c1ccccc1Cl` (centres undefined), the activation was 317% (active).

Consider `COc1cc(/C=C/C(=O)c2ccc3c(c2)OCO3)cc(Cl)c1O`, for which the activation is 15.6% (active).

On to `C[C@@H](NC(=O)c1ncn(C)c1C(=O)N[C@H](C)c1ccccc1)c1ccccc1`, for which the activation was 2.64% (inactive).

Consider `O=C(CSCc1ccco1)NC1CCCC1`, for which the activation is 13.6% (active).

For the compound `Nc1ccc2c(c1)C/C(=C/c1ccco1)C2=O`, the activation is 22% (active).

In the case of `Cc1ccc(C2NC(=O)c3c(sc4c3CCN(C)C4)N2)s1` (centres undefined), the activation is 5.94% (inactive).

On to `COC(=O)c1cnn2c(C(F)(F)F)cc(-c3ccco3)nc12`, for which the activation is 4.76% (inactive).

As to `CC(=O)Oc1ccc2c(c1)Oc1cc(OC(C)=O)ccc1C21OC(=O)c2ccccc21`, the activation is 49.7% (active).

For `CCOC(=O)CC1=NS(=O)(=O)c2ccccc2N1`, the activation is 9.51% (inactive).

Regarding `CCN(C(=O)CSc1nnc(COc2ccccc2F)n1N)c1c(N)n(Cc2ccccc2)c(=O)[nH]c1=O`, the activation was 1020% (active).

`CC(C)=CCC/C(C)=C/Cc1c(O)ccc(C(=O)/C=C/c2ccc(O)cc2)c1O`: the activation was 563% (active).

With `CCCCC1OC23CCCCC2C(C#N)(C(=N)O3)C1(C#N)C#N` (centres undefined), the activation was 10.2% (inactive).

Regarding `COc1cc(OC)c(C2N(c3ccc(Cl)c(Cl)c3)C(=O)C3CCCN32)cc1OC` (centres undefined), the activation is -2.98% (inactive).

On to `CC(C)N1CC=C2C(C#N)=C(N)C(C#N)(C#N)C(c3ccccc3)C2C1` (centres undefined), for which the activation was 6.28% (inactive).

Turning to `CCOc1ccc(C2C(C#N)=C(N)SC(N)=C2C#N)cc1OCC`, the activation is 51.3% (active).

As to `O=C(COC(=O)C1CCC1)NCc1ccccc1`, the activation was 286% (active).

For `CN(C)S(=O)(=O)c1ccc(C(=O)Oc2cc(=O)[nH]c3ccccc23)cc1`, the activation was 10.2% (inactive).

In the case of `CCOc1ccc(NC(=O)C2CC(=O)N=C(N)S2)cc1` (centres undefined), the activation is 4.04% (inactive).

In the case of `COc1ccc(OCC(=O)OCCNC(=O)c2cccnc2)cc1`, the activation was 5.53% (inactive).

Regarding `CN(C)c1ccc(/C=C2\Oc3ccc(C#Cc4cccc(N)c4)cc3C2=O)cc1`, the activation is 4.36% (inactive).

For `COC(=O)CN(c1cc(OC)ccc1OC)S(=O)(=O)c1ccc(OC)c(OC)c1`, the activation is 14.6% (active).

Take `Cc1ccc(NC(=O)COC(=O)/C=C/c2c(C)nn(-c3ccc(F)cc3)c2Cl)cc1F`: the activation is 8% (inactive).
